Results on 20 molecules are retold here after ChEMBL document CHEMBL1125144, “5-[(Aminoalkyl)amino]imidazo[4,5,1-de]acridin-6-ones as a novel class of antineoplastic agents. Synthesis and biological activity” (J Med Chem, 1990).

Molecules are shown by their SMILES. Values joined by “and” are separate entries in the source; they are usually repeats but may differ in a detail not shown here. Identical values can stand only once.

Assay [1] concerns P388. The assay can be described thus: In vivo antitumor activity was determined against P 388 leukemia cells implanted (ip) in BDF1 mice at a dose of 175 mg/kg. It is filed as functional, Mus musculus. Summed up: (§1)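 Groups of eight BDF1 mice received 10⁶ P388 cells ip on day 0. Control groups of 18 mice received saline. Read-out is T/C (%). T/C ≤85% is scored toxic and ≥125% significant activity. Some doses were repeated in an independent multidose assay.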

Assay [2] relates to HeLa. The assay can be described thus: In vitro cytotoxic activity against HeLaS3 cells in tissue culture was determined. Conditions: Homo sapiens. The format is functional, cell-based. Summed up:
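HeLa S3 cells grown in tissue culture. Read-out is the concentration giving 50% inhibition. Significant cytotoxicity is defined as 50% inhibition at <1 µg/mL. Values are the mean of three independent experiments.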

For assay [3], the system named is P388. The assay can be described thus: In vivo antitumor activity was determined against P 388 leukemia cells implanted (ip) in BDF1 mice at a dose of 100 mg/kg. It is filed as functional, Mus musculus. Summed up: as §1
In assay [4] the test system is P388. The assay can be described thus: In vivo antitumor activity was determined against P 388 leukemia cells implanted (ip) in BDF1 mice at a dose of 50 mg/kg. It is filed as functional, Mus musculus. In a few lines:
as §1

Assay [5] has as its system P388. The assay can be described thus: In vivo antitumor activity was determined against P 388 leukemia cells implanted (ip) in BDF1 mice at a dose of 25 mg/kg. The format is functional, Mus musculus. Summed up:
as §1

Assay [6] concerns P388. The assay can be described thus: In vivo antitumor activity was determined against P 388 leukemia cells implanted (ip) in BDF1 mice at a dose of 75. The format is functional, Mus musculus. Summed up: as §1
Assay [7] relates to P388. The assay can be described thus: In vivo antitumor activity was determined against P 388 leukemia cells implanted (ip) in BDF1 mice at a dose of 90 mg/kg. It is filed as functional, Mus musculus. In a few lines:
as §1

For assay [8], the system named is P388. The assay can be described thus: In vivo antitumor activity was determined against P 388 leukemia cells implanted (ip) in BDF1 mice at a dose of 75 mg/kg. It is filed as functional, Mus musculus. In a few lines: as §1
Assay [9] deals with P388. The assay can be described thus: In vivo antitumor activity was determined against P 388 leukemia cells implanted (ip) in BDF1 mice at a dose of 60 mg/kg. It is filed as functional, Mus musculus. In a few lines: as §1
In assay [10] the test system is P388. The assay can be described thus: In vivo antitumor activity was determined against P 388 leukemia cells implanted (ip) in BDF1 mice a dose of 75 mg/kg. It is filed as functional, Mus musculus. Summed up: as §1
Assay [11] has as its system P388. The assay can be described thus: In vivo antitumor activity was determined against P 388 leukemia cells implanted (ip) in BDF1 mice at a dose of 30 mg/kg. It is filed as functional, Mus musculus. Summed up:
as §1

For assay [12], the system named is P388. The assay can be described thus: In vivo antitumor activity was determined against P 388 leukemia cells implanted (ip) in BDF1 mice at a dose of 150 mg/kg. The format is functional, Mus musculus. In a few lines:
as §1

With `CCCc1nc2ccc(NCCN(C)C)c3c(=O)c4ccccc4n1c23.Cl.Cl`, the T/C in [1] was 211% and 233%. Besides, the half-maximal inhibitory concentration (IC50) in [2] is 0.2 µg/mL.

Consider `CN(C)CCCNc1ccc2ncn3c4ccccc4c(=O)c1c23.Cl.Cl`, for which the T/C in [3] (100 mg/kg) is 133% and 120%. In assay [2], this molecule showed an IC50 of 0.15 µg/mL.

Take `Cc1nc2ccc(NCCN(C)C)c3c(=O)c4ccccc4n1c23.Cl.Cl`: in assay [4] (50 mg/kg), the T/C was 190% and 230%. This molecule showed an IC50 in assay [2] of 0.05 µg/mL.

As to `CN(C)CCNc1ccc([N+](=O)[O-])c2nc3ccccc3c(O)c12.Cl`, the T/C was 185% in [4]; 160% and 166% in assay [5] (25 mg/kg). Further, in assay [2], half-maximal inhibition (IC50) required 0.15 µg/mL.

Regarding `CN(C)CCCNc1ccc([N+](=O)[O-])c2nc3ccccc3c(O)c12.Cl`, the figures for the T/C in [3] and in [6] were 189% and 190%, respectively. Also, the IC50 in assay [2] came out at 0.04 µg/mL.

In assay [4], `CN(C)CCNc1ccc2nc(-c3ccccc3)n3c4ccccc4c(=O)c1c23.Cl.Cl` showed a T/C of 150%. Further, the IC50 in assay [2] is 0.43 µg/mL.

For the molecule `CCc1nc2ccc(NCCCN(C)C)c3c(=O)c4ccccc4n1c23.Cl.Cl`, the T/C in [7] came to 130%. This molecule also yielded an IC50 in [2] of 0.25 µg/mL.

In the case of `CC(=O)Nc1ccc(NCCCN(C)C)c2c(O)c3ccccc3nc12.Cl.Cl`, the IC50 in [2] was more than 5 µg/mL.

For `CCCCCCCCc1nc2ccc(NCCN(C)C)c3c(=O)c4ccccc4n1c23.Cl.Cl`, the T/C in assay [8] is less than 85%. For the same molecule, the IC50 in [2] came out at 0.2 µg/mL.

With `CN(C)CCCCCNc1ccc(N)c2nc3ccccc3c(O)c12.Cl.Cl`, the IC50 in assay [2] was 1.05 µg/mL.

With `CCc1nc2ccc(NCCN(C)C)c3c(=O)c4ccccc4n1c23.Cl.Cl`, in [3], the T/C was found to be 200%. For the same molecule, half-maximal inhibition in [2] (IC50) was put at 0.11 µg/mL.

For the molecule `CN(C)CCCCCNc1ccc([N+](=O)[O-])c2nc3ccccc3c(O)c12.Cl`, the T/C in assay [9] is 144%. In addition, the IC50 in [2] was found to be 0.13 µg/mL.

With `CN(C)CCNc1ccc2ncn3c4ccccc4c(=O)c1c23.Cl.Cl`, the T/C in assay [5] (25 mg/kg) was 180% and 188%. The molecule also showed an IC50 in [2] of 0.06 µg/mL.

Turning to `CN(C)CCCNc1ccc(N)c2nc3ccccc3c(O)c12.Cl.Cl`, the T/C in [5] is less than 85%. The molecule also displayed an IC50 in assay [2] of 0.25 µg/mL.

`CC(=O)Nc1ccc(NCCN(C)C)c2c(O)c3ccccc3nc12.Cl.Cl` came in with a T/C in assay [10] of 137%. This molecule registered an IC50 in assay [2] of more than 5 µg/mL.

The molecule `CN(C)CCCNc1ccc2nc(-c3ccccc3)n3c4ccccc4c(=O)c1c23.Cl.Cl` showed a T/C in [11] of 110%. Also, inhibition in [2] was half-maximal at 0.28 µg/mL (IC50).

For `CN(C)CCNc1ccc(N)c2nc3ccccc3c(O)c12.Cl.Cl`, the T/C in assay [3] is less than 85%. 2.93 µg/mL corresponded to half-maximal inhibition in assay [2] (IC50).

With `Cc1nc2ccc(NCCCN(C)C)c3c(=O)c4ccccc4n1c23.Cl.Cl`, the T/C in assay [12] stood at 122%. Further, the IC50 in assay [2] turned out to be 0.11 µg/mL.

`CN(C)CCCCCNc1ccc2ncn3c4ccccc4c(=O)c1c23.Cl.Cl` registered a T/C in [3] of 110%. The molecule also returned an IC50 in [2] of 0.5 µg/mL.

As for `CC(C)c1nc2ccc(NCCN(C)C)c3c(=O)c4ccccc4n1c23.Cl.Cl`, the T/C in [12] was found to be 166%. In [2], the IC50 was determined as 0.37 µg/mL.

As usually defined, the T/C is the result in the treated group divided by that in the control group, in per cent. In general, IC50 refers to the concentration that inhibits the measured activity by half. Read a high IC50 as weaker potency.
